Test results: ChEMBL document CHEMBL5724801, “EUbOPEN Chemogenomics Library - Multiplex” (2024)
Several values for one entry are separate records, joined by “and”; a condition that tells them apart may be missing. Equal entries are not always repeated.

Tested on: HEK-293T
Experiment: Multiplex assay against HEK293T
Type: toxicity, cell-based
Details: human
How it was run: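 Cells stained live at seeding with Hoechst33342, BioTracker Green Microtubule Cytoskeleton Dye, MitoTracker Red and Annexin V Alexa Fluor 680 were imaged on a CQ1 microscope at 37°C and 5% CO2 after compound addition. Their classification by CellPathfinder machine-learning gating ran from Hoechst high-intensity objects versus normal cells, to healthy, pyknosed or fragmented nuclei among normal cells, to mitotic or apoptotic among pyknosed cells. Tubulin, mitochondrial-mass and membrane-permeability phenotypes are per cents of healthy-nucleus cells.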

[1] = 12 h, 1 µM, compound concentration 1 uM
[2] = 12 h, 10 µM, compound concentration 10 uM
[3] = 24 h, 1 µM, compound concentration 1 uM
[4] = 24 h, 10 µM, compound concentration 10 uM
[5] = 48 h, 1 µM, compound concentration 1 uM
[6] = 48 h, 10 µM, compound concentration 10 uM

`Cc1ccc(C(C)(O)c2nc3ccccc3s2)c(C)c1` (stereo not drawn) was tested, and the “Population Apoptotic (%)” value [1] was 30% and 41%, the “Population Healthy Nuclei (%)” value [1] was 72% and 79% and the “Population Hoechst High Intensity Objects (%)” value [1] was 4% and 5%. The “Population Membrane Permeable-Phenotype (%)” value [1] was 1% and 0%, the “Population Mitochondria Different-Phenotype (%)” value [1] was 36% and 63% and the “Population Mitotic Cells (%)” value [1] was 70% and 58%. For the same compound, the “Population Normal (%)” value [1] was 95% and 94%, the “Population Pyknosed Nuclei (%)” value [1] was 8% and 16% and the “Population Tubulin-Different-Phenotype (%)” value [1] was 30% and 25%. For the same compound, the “Total Cell Count” value [1] was 483 and 308, the “Population Apoptotic (%)” value [2] was 56% and 36% and the “Population Fragmented Nuclei (%)” value [2] was 5% and 7%. The “Population Healthy Nuclei (%)” value [2] was 82% and 78%, the “Population Hoechst High Intensity Objects (%)” value [2] was 8% and 7% and the “Population Membrane Permeable-Phenotype (%)” value [2] was 0%. The “Population Mitochondria Different-Phenotype (%)” value [2] was 62% and 72%, the “Population Mitotic Cells (%)” value [2] was 43% and 63% and the “Population Normal (%)” value [2] was 91% and 92%. The “Population Pyknosed Nuclei (%)” value [2] was 12% and 13%, the “Population Tubulin-Different-Phenotype (%)” value [2] was 44% and 25% and the “Total Cell Count” value [2] was 412 and 318. The “Population Apoptotic (%)” value [3] was 26% and 32%, the “Population Fragmented Nuclei (%)” value [3] was 18% and 6% and the “Population Healthy Nuclei (%)” value [3] was 73% and 85%. The “Population Hoechst High Intensity Objects (%)” value [3] was 3%, the “Population Membrane Permeable-Phenotype (%)” value [3] was 1% and 0% and the “Population Mitochondria Different-Phenotype (%)” value [3] was 15% and 36%. For the same compound, the “Population Mitotic Cells (%)” value [3] was 73% and 67%, the “Population Normal (%)” value [3] was 96% and the “Population Pyknosed Nuclei (%)” value [3] was 8% and 7%. For the same compound, the “Population Tubulin-Different-Phenotype (%)” value [3] was 11% and 16%, the “Total Cell Count” value [3] was 645 and 447 and the “Population Apoptotic (%)” value [4] was 28% and 36%. The “Population Fragmented Nuclei (%)” value [4] was 6% and 10%, the “Population Healthy Nuclei (%)” value [4] was 82% and 78% and the “Population Hoechst High Intensity Objects (%)” value [4] was 8% and 6%. The “Population Membrane Permeable-Phenotype (%)” value [4] was 0%, the “Population Mitochondria Different-Phenotype (%)” value [4] was 42% and 63% and the “Population Mitotic Cells (%)” value [4] was 71% and 63%. For the same compound, the “Population Normal (%)” value [4] was 91% and 93%, the “Population Pyknosed Nuclei (%)” value [4] was 11% and 10% and the “Population Tubulin-Different-Phenotype (%)” value [4] was 34% and 23%. The “Total Cell Count” value [4] was 487 and 379, the “Population Apoptotic (%)” value [5] was 17% and 34% and the “Population Fragmented Nuclei (%)” value [5] was 20% and 13%. For the same compound, the “Population Healthy Nuclei (%)” value [5] was 73% and 78%, the “Population Hoechst High Intensity Objects (%)” value [5] was 2% and 3% and the “Population Membrane Permeable-Phenotype (%)” value [5] was 1%. The “Population Mitochondria Different-Phenotype (%)” value [5] was 15% and 22%, the “Population Mitotic Cells (%)” value [5] was 82% and 65% and the “Population Normal (%)” value [5] was 97% and 96%. The “Population Pyknosed Nuclei (%)” value [5] was 5% and 8%, the “Population Tubulin-Different-Phenotype (%)” value [5] was 12% and 11% and the “Total Cell Count” value [5] was 964 and 621. The “Population Apoptotic (%)” value [6] was 33% and 50%, the “Population Fragmented Nuclei (%)” value [6] was 14% and 13% and the “Population Healthy Nuclei (%)” value [6] was 76% and 80%. For the same compound, the “Population Hoechst High Intensity Objects (%)” value [6] was 2% and 3%, the “Population Membrane Permeable-Phenotype (%)” value [6] was 0% and 1% and the “Population Mitochondria Different-Phenotype (%)” value [6] was 28% and 33%. The “Population Mitotic Cells (%)” value [6] was 66% and 50%, the “Population Normal (%)” value [6] was 97% and 96% and the “Population Pyknosed Nuclei (%)” value [6] was 9% and 5%. The “Population Tubulin-Different-Phenotype (%)” value [6] was 18% and 13% and the “Total Cell Count” value [6] was 713 and 508.
In the case of `COCCn1c(C)c(C)s/c1=N\C(=O)C1C(C)(C)C1(C)C`, the “Population Apoptotic (%)” value [1] is reported as 37% and 41%, the “Population Fragmented Nuclei (%)” value [1] is reported as 10% and 5% and the “Population Healthy Nuclei (%)” value [1] is reported as 77% and 82%. For the same compound, the “Population Hoechst High Intensity Objects (%)” value [1] was 6% and 4%, the “Population Membrane Permeable-Phenotype (%)” value [1] was 0% and the “Population Mitochondria Different-Phenotype (%)” value [1] was 45% and 77%. For the same compound, the “Population Mitotic Cells (%)” value [1] was 62% and 58%, the “Population Normal (%)” value [1] was 93% and 95% and the “Population Pyknosed Nuclei (%)” value [1] was 12%. For the same compound, the “Population Tubulin-Different-Phenotype (%)” value [1] was 29% and 26%, the “Total Cell Count” value [1] was 335 and 304 and the “Population Apoptotic (%)” value [2] was 77% and 53%. For the same compound, the “Population Healthy Nuclei (%)” value [2] was 52% and 75%, the “Population Hoechst High Intensity Objects (%)” value [2] was 18% and 11% and the “Population Membrane Permeable-Phenotype (%)” value [2] was 0%. For the same compound, the “Population Mitochondria Different-Phenotype (%)” value [2] was 91% and 72%, the “Population Mitotic Cells (%)” value [2] was 22% and 46% and the “Population Normal (%)” value [2] was 81% and 88%. For the same compound, the “Population Pyknosed Nuclei (%)” value [2] was 13% and 16%, the “Population Tubulin-Different-Phenotype (%)” value [2] was 67% and 38% and the “Population Apoptotic (%)” value [3] was 19% and 35%. For the same compound, the “Population Fragmented Nuclei (%)” value [3] was 7% and 8%, the “Population Healthy Nuclei (%)” value [3] was 81% and the “Population Hoechst High Intensity Objects (%)” value [3] was 4% and 7%. For the same compound, the “Population Membrane Permeable-Phenotype (%)” value [3] was 0%, the “Population Mitochondria Different-Phenotype (%)” value [3] was 26% and 47% and the “Population Mitotic Cells (%)” value [3] was 80% and 64%. For the same compound, the “Population Normal (%)” value [3] was 95% and 92%, the “Population Pyknosed Nuclei (%)” value [3] was 11% and 10% and the “Population Tubulin-Different-Phenotype (%)” value [3] was 20% and 17%. The “Total Cell Count” value [3] was 447 and 383, the “Population Apoptotic (%)” value [4] was 71% and 45% and the “Population Fragmented Nuclei (%)” value [4] was 30% and 11%. For the same compound, the “Population Healthy Nuclei (%)” value [4] was 61% and 75%, the “Population Hoechst High Intensity Objects (%)” value [4] was 15% and 7% and the “Population Membrane Permeable-Phenotype (%)” value [4] was 0%. For the same compound, the “Population Mitochondria Different-Phenotype (%)” value [4] was 53% and 62%, the “Population Mitotic Cells (%)” value [4] was 28% and 54% and the “Population Normal (%)” value [4] was 84% and 92%. For the same compound, the “Population Pyknosed Nuclei (%)” value [4] was 8% and 13%, the “Population Tubulin-Different-Phenotype (%)” value [4] was 36% and 30% and the “Population Apoptotic (%)” value [5] was 20% and 45%. The “Population Fragmented Nuclei (%)” value [5] was 13% and 11%, the “Population Healthy Nuclei (%)” value [5] was 75% and 81% and the “Population Hoechst High Intensity Objects (%)” value [5] was 3%. The “Population Membrane Permeable-Phenotype (%)” value [5] was 0%, the “Population Mitochondria Different-Phenotype (%)” value [5] was 22% and 31% and the “Population Mitotic Cells (%)” value [5] was 79% and 55%. The “Population Normal (%)” value [5] was 96% and 97%, the “Population Pyknosed Nuclei (%)” value [5] was 11% and 7% and the “Population Tubulin-Different-Phenotype (%)” value [5] was 14% and 12%. For the same compound, the “Total Cell Count” value [5] was 649 and 567, the “Population Apoptotic (%)” value [6] was 60% and 38% and the “Population Fragmented Nuclei (%)” value [6] was 18% and 13%. The “Population Healthy Nuclei (%)” value [6] was 73% and 79%, the “Population Hoechst High Intensity Objects (%)” value [6] was 2% and 4% and the “Population Membrane Permeable-Phenotype (%)” value [6] was 2% and 0%. The “Population Mitochondria Different-Phenotype (%)” value [6] was 30% and 46%, the “Population Mitotic Cells (%)” value [6] was 40% and 61% and the “Population Normal (%)” value [6] was 97% and 95%. For the same compound, the “Population Pyknosed Nuclei (%)” value [6] was 8% and 6%, the “Population Tubulin-Different-Phenotype (%)” value [6] was 31% and 24% and the “Total Cell Count” value [6] was 191 and 493.
